Test results from ChEMBL document CHEMBL3352195, “14,15-Epoxyeicosa-5,8,11-trienoic Acid (14,15-EET) surrogates: carboxylate modifications” (J Med Chem, 2014).

Legend:
[1] = Vasorelaxant activity in bovine coronary artery assessed as reduction of U46619-induced contraction at 10 uM; type: functional, Bos taurus; design: scale not given: the % may be the effect or the level left
Outline: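 Precontracted bovine coronary artery rings were exposed to test agent at 10 μM. Relaxation is expressed as a percentage relative to a 14,15-EET control run in the same preparation. Bioassay determinations n = 3−5.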

[2] = Vasorelaxant activity in bovine coronary artery assessed as reduction of U46619-induced contraction; type: functional, tissue-based, Bos taurus
Outline: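 Bovine coronary artery rings, precontracted, exposed to compound to obtain a concentration–response for relaxation. The value is the EC50 for vasorelaxation. Bioassay determinations n = 3−5.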

[3] = molecular target: T1, Bifunctional epoxide hydrolase 2 (Homo sapiens, UniProt P34913); experiment: Inhibition of recombinant human sEH using CMNPC substrate by fluoresecent-based assay
T1 sequence (P34913 whole entry): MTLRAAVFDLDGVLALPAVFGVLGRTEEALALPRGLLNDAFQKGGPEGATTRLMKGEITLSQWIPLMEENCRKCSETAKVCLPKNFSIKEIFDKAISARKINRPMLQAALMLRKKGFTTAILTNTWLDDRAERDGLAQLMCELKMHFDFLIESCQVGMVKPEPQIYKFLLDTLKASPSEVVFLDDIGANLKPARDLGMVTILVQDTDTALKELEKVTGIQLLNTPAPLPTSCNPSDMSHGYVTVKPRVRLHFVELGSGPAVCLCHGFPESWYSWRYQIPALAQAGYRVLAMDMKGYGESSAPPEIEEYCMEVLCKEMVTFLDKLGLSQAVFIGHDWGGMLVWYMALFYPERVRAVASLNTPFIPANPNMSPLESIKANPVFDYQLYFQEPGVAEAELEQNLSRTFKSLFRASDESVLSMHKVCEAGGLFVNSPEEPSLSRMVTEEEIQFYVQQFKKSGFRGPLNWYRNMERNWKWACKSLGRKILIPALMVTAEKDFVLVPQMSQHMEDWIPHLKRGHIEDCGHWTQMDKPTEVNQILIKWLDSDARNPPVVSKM

Row | Compound | Activity [1] [%] | EC50 [2] [µM] | IC50 [3] [µM]
1 | CCCCCNC(=O)NCCCC/C=C\CCCCCCCc1nnn[nH]1 | 110 | 1.1 | 
2 | CCCCCNC(=O)NCCCC/C=C\CCCCOCC(=O)O | 49 |  | 
3 | CCCCCNC(=O)NCCCC/C=C\CCCCCCC(=O)NS(=O)(=O)c1ccccc1 | 73 | 6 | 
4 | CCCCCNC(=O)NCCCC/C=C\CCCCCSc1nnn[nH]1 |  | 3.7 | 
5 | CCCCCNC(=O)NCCCC/C=C\CCCCCCP(=O)([O-])[O-].[Na+].[Na+] | 71 | > 10 | 
6 | CCCCCNC(=O)NCCCC/C=C\CCCCCCc1noc(=S)[nH]1 | 93 | 3.3 | 
7 | CCCCCNC(=O)NCCCC/C=C\CCCCC[S+]([O-])c1ncn[nH]1 (stereo not drawn) |  | 3.5 | 
8 | CCCCNC(=O)C(=O)NCCCC/C=C\CCCCCCc1noc(=S)[nH]1 | 116 | 0.36 | > 0.5
9 | CCCCCNC(=O)NCCCC/C=C\CCCCCCC(=O)OCCOCCOCCO | 72 | 5.1 | 
10 | CCCCCNC(=O)NCCCC/C=C\CCCCCCS(=O)(=O)[O-].[Na+] | 63 | 7.6 | 
11 | CCCCCNC(=O)NCCCC/C=C\CCCCCCc1nnn[nH]1 | 119 | 0.18 | 
12 | CCCCCNC(=O)NCCCC/C=C\CCCCCSc1ccccc1O |  | > 10 | 
13 | CCCCNC(=O)C(=O)NCCCC/C=C\CCCCCCC(=O)OCCOCCOCCO | 104 | 1.5 | > 0.5
14 | CCCCCNC(=O)NCCCC/C=C\CCCCCCC(=O)NS(C)(=O)=O | 61 | 6.7 | 
15 | CCCCCNC(=O)NCCCC/C=C\CCOc1cccc2sc(NC(C)=O)nc12 |  | 3.3 | 
16 | CCCCCNC(=O)NCCCC/C=C\CCCCCCc1nsc(=O)[nH]1 | 54 | 2.4 | 
17 | CCCCCNC(=O)NCCCC/C=C\CCCCCCC(=O)N[C@@H](CC(=O)[O-])C(=O)[O-].[Na+].[Na+] | 91 | 1.6 | 

Row | Compound | Activity [1] [%] | EC50 [2] [µM] | IC50 [3] [µM]
18 | CCCCCNC(=O)NCCCC/C=C\CCCCCNS(=O)(=O)c1ccccc1 |  | 3.4 | 
19 | CCCCCC1OC1C/C=C\C/C=C\C/C=C\CCCC(=O)O (stereo not drawn) | 85 | 2.2 | 
20 | CCCCCCC(=O)N(CCCC/C=C\CCCCCCC(=O)NCC(=O)O)C(C)C | 95 | 1.9 | > 0.5
21 | CCCCCCC(=O)N(CCCCCOc1cccc2sc(NC(C)=O)nc12)C(C)C | 96 |  | > 0.5
22 | CCCCCNC(=O)NCCCC/C=C\CCCCCCC1=NOS(=O)N1 (stereo not drawn) | 109 | 0.34 | 
23 | CCCCCNC(=O)NCCCC/C=C\CCCCCS(=O)(=O)c1ncn[nH]1 |  | 3.1 | 
24 | CCCCCNC(=O)NCCCC/C=C\CCCCCSc1ncn[nH]1 |  | 9.8 | 
25 | CCCCCNC(=O)NCCCCCOc1cccc2sc(NC(C)=O)nc12 | 73 | 0.9 | > 0.5
26 | CCCCCNC(=O)NCCCC/C=C\CCCCCCc1noc(=O)[nH]1 | 89 | 1.1 | 
27 | CCCCCCC(=O)N(CCCC/C=C\CCCCCCC1=NOS(=O)N1)C(C)C (stereo not drawn) | 109 | 0.32 | > 0.5
28 | CCCCNC(=O)C(=O)NCCCC/C=C\CCCCCCc1nnn[nH]1 | 96 | 1.7 | > 0.5
29 | CCCCCN(C)C(=O)N(C)CCCC/C=C\CCCCCCC(=O)NCC(=O)O | 92 | 2.75 | > 0.5
30 | CCCCCCC(=O)N(CCCC/C=C\CCCCCCC(=O)OCCOCCOCCO)C(C)C | 86 | 2.9 | > 0.5
31 | CCCCCCC(=O)N(CCCC/C=C\CCCCCCc1nnn[nH]1)C(C)C | 74 | 1 | > 0.5
32 | CCCCCNC(=O)NCCCC/C=C\CCCCCC1SC(=O)NC1=O (stereo not drawn) |  | > 10 | 
33 | CCCCCNC(=O)NCCCC/C=C\CCCCCS(=O)(=O)c1ccccc1O |  | 5 | 
34 | CCCCNC(=O)C(=O)NCCCCCOc1cccc2sc(NC(C)=O)nc12 | 96 | 2.4 | > 0.5
